A selection: hits, their analogues and other compounds. The true share with any hit is near 6.8%.
HSF-1 act: increases HSF-1 driven luciferase reporter signal; NIH3T3-HGL HSF-1 luciferase reporter, MG132, 8 h; 100% = twice DMSO control signal; AID 504408; actives 1.7% (n = 300,000); activation, % at 9 µM;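 active means mean replicate activation of at least 50% with a set share of replicates each reaching 50%; inconclusive means only one of those two conditions met; inactive means mean below 50% and too few replicates reaching it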
AI-2 QS mod: Vibrio harveyi AI-2 quorum sensing modulation; AID 2094; Vibrio harveyi JMH597 AI-2 luminescence/OD600 ratio, 9 h; active compounds read low; strain lacks LuxN and CqsS sensors; 0 = neutral-control median; actives 0.4% (n = 300,000); activity change, % at 7.5 µM; in the data active means activity change below about -75%, passing the limit was not always enough; inconclusive means no clear call, values can overlap the other calls;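 further: luminescence divided by OD600 gain over 9 h not by final OD600 alone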
PHOSPHO1 block: blocks human PHOSPHO1 phosphatase activity | Q8TCT1 | recombinant PHOSPHO1, absorbance phosphatase assay | inhibition, % at 13.3 µM | actives 1.1% (n = 290,000) | AID 1565; in the data active means inhibition above about 60%
Target sequence (Q8TCT1 whole entry, looked up): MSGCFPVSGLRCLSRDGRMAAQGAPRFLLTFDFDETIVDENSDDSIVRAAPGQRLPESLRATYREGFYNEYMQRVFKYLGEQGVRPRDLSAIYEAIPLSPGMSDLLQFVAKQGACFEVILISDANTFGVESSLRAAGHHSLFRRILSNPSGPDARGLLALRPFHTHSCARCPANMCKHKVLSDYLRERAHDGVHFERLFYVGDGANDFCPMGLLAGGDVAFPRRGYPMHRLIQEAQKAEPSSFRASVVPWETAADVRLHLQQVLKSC
HSF1 inh: HSF1 inhibition; NIH3T3-HGL HSE-luciferase, MG132-induced, luminescence 8 h; active compounds read low; activity change, negative = inhibition, % at 7.5 µM (by protocol); actives 0.77% (n = 300,000); AID 2098;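 active means more than half of replicate wells show activity change below -50%, luminescence cut by over half; inconclusive means some wells, but at most half, below -50%; inactive means no replicate well below -50%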;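 further: luciferase reports HSF-1 transcriptional activity via heat shock element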
ALR inh: inhibitors of human sulfhydryl oxidase ALR | actives 3.8% (n = 290,000) | purified ALR, DTT oxidation, H2O2 HRP-luminol luminescence | P55789 | inhibition, % (test concentration not listed);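 active means mean replicate inhibition above about 79%, with every replicate also reaching it, limit read from the data; inconclusive means only one of the two criteria met; inactive means mean below limit and not every replicate reaching it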
Target sequence (P55789 whole entry, looked up): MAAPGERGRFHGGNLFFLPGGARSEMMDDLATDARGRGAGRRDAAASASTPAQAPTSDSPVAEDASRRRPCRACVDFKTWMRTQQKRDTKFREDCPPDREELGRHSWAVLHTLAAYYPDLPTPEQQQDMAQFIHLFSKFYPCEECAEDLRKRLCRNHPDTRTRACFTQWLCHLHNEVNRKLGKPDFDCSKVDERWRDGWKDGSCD
core dimer inh: HCV core protein dimerization inhibition. TR-FRET GST/Flag-core106 dimerization, 1536-well. inhibition, % at 5 µM. actives 0.33% (n = 300,000);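 active means inhibition above the mean of all tested compounds plus 3 SD, set per screening campaign, cut at about 45% in these data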
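System – GST-tagged and Flag-tagged HCV core protein residues 1-106 · Repeats – one well for each compound · Technique – TR-FRET 671 and 617 nm emission · Doses – one concentration, 5 µM, in 0.5% DMSO · Times – 4 h, 22.5 °C incubation · Also added – Eu donor and XL665 acceptor anti-tag antibodies · Measure – percent inhibition of core106 dimerization signal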
Hits are given with their value; n = inactive; u = inconclusive; x = no result given.

SMILES	HSF-1 act	AI-2 QS mod	PHOSPHO1 block	HSF1 inh	ALR inh	core dimer inh
CC(C)Cn1c(SC(C)C(=O)NCC2CCCO2)nc2ccc(Cl)cc2c1=O (stereo not drawn)	x	x	x	x	n	x
c1ccc2c(C3=NNC(=NC4CC4)SC3)c[nH]c2c1	157	n	n	n	99	n
CCOC(=O)c1cc2occc2n1CC(=O)N1CCCc2ccccc21	n	n	n	-66	n	n
CN1CCN(c2nc(NCc3ccco3)nc(N)c2[N+](=O)[O-])CC1	n	n	60	n	n	n
CCN(CC)c1ccc2c(-c3ccc(S(=O)(=O)O)cc3S(=O)(=O)[O-])c3ccc(=[N+](CC)CC)cc-3oc2c1	n	n	n	n	n	68
COc1ccc(CCNC(=O)c2cc3c(cc2Cl)N2CCCCCC2=NS3(=O)=O)cc1	n	n	x	n	n	n
CC(C)(C)c1[nH]ncc1[N+](=O)[O-]	52	n	n	n	n	n
Cc1sc2ncnc(N(C)C3CCCCC3)c2c1C	n	n	n	n	n	n
O=C(O)c1oc2ccccc2c1CSc1ccc(Cl)cc1	n	n	n	n	n	n
c1ccc(CCn2nnnc2CN2CCc3ccccc32)cc1	n	x	n	n	99	n
CCN(c1ccc(C(=O)CSc2nnc(C3CC3)n2C2CC2)cc1)S(C)(=O)=O	x	x	x	x	96	x
COC(=O)c1c(-c2cccc3ccccc23)csc1NC(=O)Cc1ccc(OC)c(OC)c1	n	n	n	n	n	n
O=C1CN(C(=O)c2ccc(Br)o2)C(c2ccccc2)c2cc(Cl)ccc2N1 (stereo not drawn)	n	n	n	n	n	n
COc1cccc(NC(=O)CCSc2nnc3scc(-c4ccccc4)n23)c1	n	n	n	-73	n	n
CCc1ccc2c(c1)C1(NN=C(c3ccc(C)cc3)S1)C(=O)N2 (stereo not drawn)	n	n	n	n	n	n
CCOc1cc(/C=C2\C(=O)ON=C2c2ccccc2)ccc1OC	n	n	n	n	92	n
c1ccc2c(c1)CCCN2Cc1nnnn1C1CCCC1	n	n	n	n	n	n
CS/C(N)=N/S(=O)(=O)c1ccc(NC(C)=O)cc1	n	n	n	n	x	n
COC(=O)CSc1nn(-c2ccc(F)cc2)c(=S)s1	n	n	n	n	n	n
O=C(CN1CCN(c2ccccn2)CC1)Nc1ccc(F)cc1F	n	n	n	n	n	n
COc1ccc(-c2sc(NC(C)=O)nc2-c2ccccc2)cc1	n	n	n	n	n	n
Cc1ccc(CSc2ncnc3ccccc23)cc1	n	n	n	n	n	n
CCCCNC(=O)c1ccc(CS(=O)(=O)c2ccc(OC)cc2)o1	n	n	n	n	x	n
COc1ccc(C(CC(=O)O)NS(=O)(=O)c2ccc(C)cc2)cc1OC (stereo not drawn)	n	n	n	n	n	n
CC1=CC(=O)C(C(C)C)=C/C1=C(\c1cc(C(C)C)c(OP(=O)(O)O)cc1C)c1ccccc1C(=O)O	n	n	n	n	n	n
SMILES	HSF-1 act	AI-2 QS mod	PHOSPHO1 block	HSF1 inh	ALR inh	core dimer inh
COC(=O)c1ccc(CSc2nc(C(F)(F)F)c3c(c2C#N)CCC3)o1	n	n	n	n	98	n
O=C(Nc1ncc(Cc2cccc(Cl)c2Cl)s1)C1CCCO1 (stereo not drawn)	58	n	n	n	n	n
O=C(CSCc1ccccc1)N1CCN(c2cccc(C(F)(F)F)c2)CC1	n	n	n	n	n	n
COc1cc(/C=N\Nc2nc3ccccc3o2)cc(OC)c1OC	n	n	n	n	n	n
CC(C)n1cnc2cc(NCc3ccccc3O)ccc21	n	n	n	n	99	n
Fc1ccc(CSc2nnc(-c3ccncc3)o2)cc1	n	-78.0	n	n	n	n
Cc1ccc(S(=O)(=O)NN2C(=O)/C(=C/c3cccn3C)SC2=S)cc1	x	x	n	x	97.1	n
O=C(Nc1ccc(F)cc1)N1CCOCC1	n	n	n	-53	n	n
COc1ccc(C)cc1NC(=O)NNC(=O)C(C)Oc1ccc(F)cc1Cl (stereo not drawn)	n	n	n	n	n	n
CC(C)C(=O)n1nc(-c2cccnc2)nc1NCc1ccc(F)cc1	n	n	n	n	97	n
CCOc1ccc(C2=Cc3cc(OC)c(OC)cc3C(=C(Cl)Cl)O2)cc1	x	x	67	x	x	x
CC(Sc1nc(N)cc(=O)[nH]1)C(=O)Nc1sc2c(c1C#N)CCCC2 (stereo not drawn)	n	n	n	n	92	n

Compound activity as filed in PubChem.
